To fix the notation:
B1: tRNA (parent)
chain: GUUCCGUUGGCGUAAUGGUAACGCGUCUCCCUCCUAAGGAGAAGACUGCGGGUUCGAGUCCCGUACGGAACG

This sample holds only a part of the variants without activity.

This data set covers variants of B1. The experiment in a line: yeast fitness relative to wild type (ratio to wild type); higher = fitter; tRNA-Arg(CCU), competitive growth, 37 C, YPD. An outline of the steps:
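Start and end populations of a pooled competition were compared by 100-nucleotide paired-end sequencing of gene amplicons. The Saccharomyces cerevisiae strains carried tRNA-Arg(CCU) gene variants at the native genomic locus, synthesised with a 3% per-site mutation rate at 69 sites, and competed in YPD at 37°C for 24 hours in six parallel replicates. Darwinian fitness relative to wild type was based on the change in genotype frequencies. Genotypes required ≥ 100 starting reads, and estimates < 0.5 were set to 0.5.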
For the variant GUUCCGUUGGCGUAAUGGUAACGCGUCCCCCUCCUAAGGAGACGACUGCGGGUUCGAGUCCCGUACCGAACG [U28C A43C G67C], the yeast fitness was found to be 0.528.
For GUUCCGUUGGCGUAAUGGUGACGUGUCUCCAUCCUAAGGAGAAGACUGCGGGUUCGAGUCCCGUACGCAACG [A20G C24U C31A G68C] the value was no more than 0.5.
The figure for GUUCCGCUGGCGUAAUGAUAAGGCGUCUCCCUCCUAAGGAGAAGACUGCGGGUUCGAGUCCCGUACGGAACG [U7C G18A C22G] is 0.586; for GUUACGUUGGCGUAAUGGUAACGCGUCUCCCCCCUAAGGAGCAGACUGCGGGUUCGAGUCCCGUACGGAACG [C4A U32C A42C] it is 0.578; for GUUCCGUUGGCGUAAUGGUAACGCGUCUCCCUCCUAAGGAGAAGACUCCGCGUUCGAGUCCCGUACGGUACG [G48C G51C A69U] it is no more than 0.5.
For GUUCCGUUGGCGUGAUGGUAACGCGUGUCCCUCCUAAGGAGAAGACUGCGGGUUCGAGUCCCGUACGGAACG [A14G C27G] the value was 0.562.
In the case of GUUCCGUUGGCGUAAUGGUAACGCGUCUCCGUCCUAAGGAAAAGACUGCGGGUUCGAGUCCCGUCCGGAACG [C31G G41A A65C], the yeast fitness is no more than 0.5.
For GUUACGUUGGCGUAAUGGUGACGCGUCUCCCUCCUAAGGAGAACGCUGCGGGUUCGAGUCCCGUACGGAACG [C4A A20G G44C A45G] the value was 0.506; for GUUCCGUUGGCGUAAUGGUAACGUCUCUCCCUCCUAAGGAGAAGAAUGCGGGUUCGAGUCCCGUACGGAACG [C24U G25C C46A], 1.02; for GUUCCGCUGGCGUAAUGGUAACGCGUCUCCCUCCUAAGGAGCAGACUGCGGGUUUGAGUCCCGUACGGAACG [U7C A42C C55U], no more than 0.5.
The figure for GGUCCGUUGGCGUAAUGGUAACGCGUGUCCCUCCUAAGGAGAAGACUGCGGGUUCGAGUCCCGUACCGAACG [U2G C27G G67C] is no more than 0.5; for GUUCCGCUGGGGUAAUGGUAACGUGUCUCCCUCCUAAGGAGAAGACUACGGGUUCGAGUCCCAUACGGAACG [U7C C11G C24U G48A G63A] it is no more than 0.5.
The figure for GUAUUGUUGGCGUAAUGGUAACGCGUCUCCCUCCUAAGGAGAAGACUCAGGGUUCGAGUCCCGUACCGAUCG [U3A C4U C5U G48C C49A G67C A70U] is 0.663; for GUUCCGUUGGCGUAACGGUAACGCGUCUCCCUCCUAAGGAGAAGACUGCGGGUUAGUGUCCCGUACGGAACG [U16C C55A A57U] it is no more than 0.5.
For GUUCCGUUGGCGUAAUGGUAACGCGUUUCCCUCCUAAGGAGGAGACUGCGGGUUCGAGUCCCGUACAGAACG [C27U A42G G67A], the yeast fitness turned out to be 0.589.
For GUUCCGUUGGAGUAAUGGUAAGGCGUCUGCCUCCUAAGGAGAAGACUGCGGGUUCGAGUCUAGUACGGAGCG [C11A C22G C29G C61U C62A A70G] the value was no more than 0.5.
For GUUCCGUUGGCGUAAUCGUAACGCGUCUCCCUUCUAAGGAGAAGACUGCGGGUUCGAGUCCCGUACGGAACG [G17C C33U] the value was 0.556.
For GAUCCGUUGGCGUAAUGGUAACGUGUCUCCCUCCUAAGGAGAAGACCGCGGGUUCGAGUUCCGUACGGAACG [U2A C24U U47C C60U] the value was no more than 0.5; for GUUCCGUUGGCGUAAUGGUAACGCGUCUCCCUCCUAAGGAAUAGACUGCCGGUUCGAGUCCCGUACGGAGCG [G41A A42U G50C A70G], no more than 0.5; for GUUCCGUUGGCGUAAUGGUAACGCGUCGCCCUCCUAAGGUGAAGACUGCGGGUUCGAGCCCCGUACGGAACG [U28G A40U U59C], 0.576.
Regarding GUUCCGUUGGCGUAAUGGUAAGGUGUCUCCCUCCUACGGAGAAGACUGCGGGUUCGAGUCCCGUACGGAACG [C22G C24U A37C], the yeast fitness is no more than 0.5.
Turning to GUUCCGUUGGCGUAUUGGUAACCCGUCUCCCUACUAAGGAGAAGACUGCGGGUUCGAGUCCCGUACGGAACG [A15U G23C C33A], the yeast fitness was no more than 0.5.
The figure for GUUCCGUUGGCGUAUUGGUAACGCGUCUCCAUCCUAAGGAGAAGACUGGGGGUUCGAGUCCCGUACGGACCG [A15U C31A C49G A70C] is no more than 0.5.
The figure for GUUCCGUUGGCGGAAUGGUAACGCGUCUCCCUCCUAAGGAGAGGACUGCGGGAUCGAGUCCCGUACGGAACG [U13G A43G U53A] is 0.57; for GGUCCGUUGGCGUAAUGGUAACGCGUCUCCCUCCUAAGGCGAAGACUGCGGGUUCGAGUCCCGUGGGGAACG [U2G A40C A65G C66G] it is no more than 0.5; for GGUCCGUUGGCGUAAUGGUAGCGCGUCUCCCUCCUAAGGAGAAGACUGCGGGUUCGCGUCCCAUACGGAACG [U2G A21G A57C G63A] it is no more than 0.5.
The figure for GUUCCGUUGGUGUAAUGGUAACGCGUCUCCCUCCUAAGGAGAAGACUGUGGGUUCGAGUCCCGUGCGGAACG [C11U C49U A65G] is 0.76; for GUUCCAUUGGCGUAAUGGUAACGCGUGUCCCUCGUAAGGAGAAGACUGCGGGUUCGAGUCCCGUCCGGAACG [G6A C27G C34G A65C] it is no more than 0.5.
GUUCCGUUGGCGUAAUGGUAACGCGUCUCCUUCCUAAGGAGAAGACUGCGGGUUCGACGCGCGUACGGAACG [C31U G58C U59G C61G]: the yeast fitness is no more than 0.5.
With GUUCCGUUGGCGUAAUGGUAACGCGUCUCCCUCUUAAGGAGAACACGGCGGGUUCGAGUCCCGUCGGGAACG [C34U G44C U47G A65C C66G], the yeast fitness was no more than 0.5.
For GUUCCGUUGGCGUAAUGGUUACGCGUCUCCUUCCUAAGGAGAAGACUGCGGGUUCGAGUCCAGUACGGUACG [A20U C31U C62A A69U] the value was no more than 0.5; for GAUCCGUUCGCGUCAUGGUAACGCGUCUCCCUCUUAAGGAGAAGACUGCGGGUUCGAGUGCCGUACGGAACG [U2A G9C A14C C34U C60G], 0.551; for GUUCCGUUGGCGUCAUGGUAACGCGUCUCCCUCCUAAGGAGAAGACUGCGGGUUCGAGUCCCGUACGGGACG [A14C A69G], 0.692.
The figure for GUUCCGUGGGCGUAAUGGUAACGCGUCUCCCUCCAAAGGAAAAGACUGCGGGUAUGAGUCCCGUACGGAACG [U8G U35A G41A U54A C55U] is no more than 0.5.
For GUUCCGUUGGCGUUAUGGUAACGCGUCUCCCUCCCAAGGAGAAGACUGCGGGUUGGAGUCGCGUAUGGAACG [A14U U35C C55G C61G C66U] the value was no more than 0.5.
With GUUCCGUAGGCGUAAUGGUAACGCGUCUCCCUCCUAAGGUGAAGACUGCGGCUUCGAGUCCCGUACGGAACG [U8A A40U G52C], the yeast fitness amounted to 0.573.
The figure for GUCCCGUUGGUGUAAUGGUAACGCGUCUCCCUCCUAAGGAGAAGACUGCGGGUUCGAGUCCCGUACGGAACG [U3C C11U] is 1.06.

These data come from the RNAGym collection of RNA variant scans (doi:10.1126/science.aae0568).
